Test results: ChEMBL document CHEMBL4513216, “Probing the Open Global Health Chemical Diversity Library for Multistage-Active Starting Points for Next-Generation Antimalarials” (ACS Infect Dis, 2020)

Test: Toxicity liver stage against HepG2, at 10uM
Assay type: cell-based
Set-up: test concentration 10 uM, cell line HepG2-A16-CD81EGFP
Details: human, HepG2-A16-CD81EGFP cells; read-out: INHIBITION
Procedure, shortened: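 Uninfected HepG2-A16-CD81EGFP cells, 3 × 10^3 per well, 1536-well, plated on prespotted compound at 10 μM final, parasite-free screening media added to match infected plates; puromycin 10 μM positive, DMSO 0.5% negative; run in parallel with 48 h PbLuc assay at 37 °C, 5% CO2; viability by CellTiter-Glo luminescence, normalized to controls.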

Structure (SMILES) | cytotoxicity at 10 µM [%]
Cc1ccc(C(=O)N2CC(=O)N(Cc3ccco3)CC(O)C2)cc1 (configuration not stated) | -0.817
O=C(CCc1nc2cc(Br)cnc2[nH]1)NCc1cccnc1 | -0.874
CCOC(=O)CCC(=O)N1CCC(CSCc2ccco2)CC1 | -10.3
COCCN(C)C(=O)c1nc2c(s1)CCCN2C(=O)C1CC1 | -143
COCC1CN(S(C)(=O)=O)Cc2ncn(CC3CC3)c21 (configuration not stated) | 1.68
CS(=O)(=O)NCc1n[nH]c2c1CCN(C(=O)c1ccsc1)C2 | 4.01
CC(C)NC(=O)N1CC[C@@H]2CN(Cc3cccc(Cl)c3)S(=O)(=O)[C@@H]2CC1 | 4.71
CCN(CC)Cc1nnc2sc(C(C)Oc3ccccc3)nn12 (configuration not stated) | 8.35
CC(=O)NCC(=O)N1CCOCC(Cc2ccc3c(ccn3C)c2)C1 (configuration not stated) | 1.89
Cc1ncsc1C(=O)NCc1ccc(-c2n[nH]cc2C(=O)N(C)C)cc1 | 0.522
CN(C)S(=O)(=O)N1CC(c2ccnc(Nc3ccccn3)n2)C1 | 8.84
Cc1cccnc1C(Cc1ccsc1)NCc1cnc(N(C)C)nc1 (configuration not stated) | 5.24
CN1CCC(c2cncc(C(=O)NCc3ccc(F)cc3)n2)CC1 | -8.11
Cc1cnn(CC(C)NCc2cccnc2)c1 (configuration not stated) | -3.3
CC(NCCCN1CCCC1=O)c1ccc(F)cc1N(C)C (configuration not stated) | -2.78
Cc1ccc(O)c(C(=O)NCCS(=O)(=O)Cc2ccccc2)c1 | 4.57
CN1CCOC(C(=O)Nc2nnc(Cc3ccc(F)cc3)[nH]2)C1 (configuration not stated) | -4.95
COc1ccc(NC(=O)CN2CCS(=O)(=O)CC2)cn1 | 11.8
Cc1nc(C(C)(C)NCc2nnc(C(C)C)o2)sc1C | 6.35
CCc1nnsc1C(=O)N1CCOC(c2nc(C(C)C)n[nH]2)C1 (configuration not stated) | 1.23
CCN(CC)C(CNC(=O)c1ccc(-n2cncn2)cc1)c1ccsc1 (configuration not stated) | -141

Structure (SMILES) | cytotoxicity at 10 µM [%]
Cc1cc(C2CCCN(C(=O)COc3ccc(F)cc3)C2)n[nH]1 (configuration not stated) | 3.59
CCOC(C)c1nc(CNc2cccc(Cl)c2OC)cs1 (configuration not stated) | 6.16
NC(=O)CN(CC(=O)NCc1cccc(Cl)c1)C1CCCC1 | -0.979
CCOCCCC(=O)N1CCN(c2cccc(OC)c2)C(C)C1 (configuration not stated) | 0.0272
CN(Cc1noc(C(C)(C)C)n1)Cc1ccccc1N1CCCC1 | -1.78
COc1ccc2c(c1)CN(CC(=O)NC1CCCC1)CC2 | -1.77
O=C(NCCCNC(=O)c1ccc(F)cc1F)c1cccc(O)c1 | 2.9
Cc1cc(C(=O)Nc2cccn(Cc3ccc(F)cc3)c2=O)on1 | 5.38
COCCn1cc(NCc2cccc3cn[nH]c23)cn1 | -3.31
O=C(Cc1csc(N2CCNC2=O)n1)NC1(c2ccccc2)CCC1 | -135
Cc1sc2nc(SC(C)c3nc(C(C)C)no3)nc(N)c2c1C (configuration not stated) | -2.4
CS(=O)(=O)c1nccn1Cc1ccc(Cl)cc1 | -10.4
N#Cc1ccc(S(=O)(=O)N2CC(CC(=O)O)c3ccccc32)cc1 (configuration not stated) | 0.513
CN(CCC(F)(F)F)Cc1nc2ccccc2c(=O)[nH]1 | -5.61
c1ccc2nc(N3CCCC(Cn4cncn4)C3)cnc2c1 (configuration not stated) | 5.46
Cn1c(CNc2c(F)cccc2-n2cccn2)cc(=O)n(C)c1=O | -7.79
Cc1cccc(CCC(=O)N2CCOCC2c2c(C)n[nH]c2C)c1 (configuration not stated) | -13.3
CCN1CC(C(=O)NCc2ccnc(-n3ccnc3C)c2)CC1=O (configuration not stated) | -25.5
O=C(C1CCOCC1)N1CCc2ncc(CN3CCCCC3)n2CC1 | -78.4
Cn1cc(N2CCC3(CCCN(Cc4ccoc4)C3)C2=O)cn1 (configuration not stated) | -77
COc1c(C)cc(S(=O)(=O)NCC2CNCCOC2)cc1C (configuration not stated) | -3.53

Structure (SMILES) | cytotoxicity at 10 µM [%]
CCCn1nccc1C(=O)N1CCN(C(=O)C2CC2)[C@@H]2CS(=O)(=O)C[C@@H]21 | 4.05
CCN(CCn1cccn1)Cc1nc(-c2cccc(C)c2)oc1C | 0.0489
Cn1nccc1C(=O)N1CCN(C(=O)C2CCC2)[C@@H]2CS(=O)(=O)C[C@@H]21 | 4.86
Cc1noc([C@@H]2CCCN2C(=O)C2CCN(CC(N)=O)CC2)n1 | 3.96
Cc1nc(C(C)NCc2cc(O)c3cccc(F)c3n2)cs1 (configuration not stated) | 8.33
CCc1cc(N(C)Cc2ccno2)n2nc(C)c(C)c2n1 | 1.35
N#Cc1c(N)nc2c(c1-c1c[nH]nc1C1CCCCC1)CC(N)CC2 (configuration not stated) | -3.06
Cc1ccc(N2CCC(C(O)Cc3ccccc3)CC2)nn1 (configuration not stated) | -3.43
COCc1noc(Cn2ncn3cccc3c2=O)n1 | -5.56
CC1CN(Cc2ccccc2Cn2cccn2)CCN1C (configuration not stated) | -132
COc1ccc(-c2ccccc2CCN)c(OC)c1 | 8.95
O=C(O)c1coc(COc2cccc3cnccc23)n1 | -110
Cc1csc2c(=O)n(CCN3CCC(c4ccccc4)CC3)cnc12 | 1.2
CC1(C)CN(CC(=O)NCc2ccccc2F)C[C@]1(C)O | -1.84
CC1(C)CC(N2CCN(C3CCCC3)C(CCO)C2)CC(C)(C)C1 (configuration not stated) | -7.19
Cc1cc(N2CCN(C(=O)c3cnn(C(C)C)c3)CC2)nc(N)n1 | -2.82
CSCc1noc(CN(C)C(C)c2nc(C)sc2C)n1 (configuration not stated) | 8.2
CNC(=O)C1CCN(Cc2nc(-c3ccc(SC)cc3)oc2C)C1 (configuration not stated) | -0.465
COc1ccc(C(C(=O)O)N2CCC(O)(c3cccnc3)CC2)cc1Cl (configuration not stated) | 4.57
CC(C)=CCn1ncc(N2CCCCC2)cc1=O | -9.48
CCCS(=O)(=O)N1CCN(c2cc(-n3ccnc3)nc(C)n2)CC1 | -1.89

Structure (SMILES) | cytotoxicity at 10 µM [%]
CC(=O)Nc1ccc(-c2ccccc2CCN)cc1 | 3.61
Cc1cc(CC(=O)N2CCN(CC3CC3)[C@@H]3CS(=O)(=O)C[C@@H]32)ccc1F | 5.17
CC(C)C1CN(c2ncc(F)cn2)CCC(=O)N1Cc1ccc(F)cc1 (configuration not stated) | 16.9
COCC1CCN(C(=O)c2cccc(S(=O)(=O)NCC3(C)COC3)c2)C1 (configuration not stated) | 3.82
COc1ccc(OC)c(CNCc2ccnc(N3CCOCC3)c2)c1 | 1.27
Cc1ncsc1C(=O)N(Cc1ccccn1)C1CC1 | -11.2
Cc1ccc2oc(C(=O)N3CCCC(n4nc(C)nc4C)C3)cc2n1 (configuration not stated) | -7.39
C=C(C)CN(CC)C(=O)CN(C)C1CCc2ccccc21 (configuration not stated) | -11.6
Cc1nn(C)c(C)c1C1CCCN1C(=O)c1cnc2onc(C)c2c1 (configuration not stated) | -8.48
FC(F)(F)Cn1ccnc1CNCC1CCCN1c1cccnn1 (configuration not stated) | -26.6
O=C(NCCN1CCCCC1)c1ccn(-c2ccc(F)cc2)n1 | -8.05
Cc1nc(C)n(C2CCCN(C(=O)c3ccn(C(C)C)n3)C2)n1 (configuration not stated) | -22.6
Cc1cc(CN2CCN(C(=O)NCc3nc(C)cs3)CC2)on1 | -5.01
COCCOc1ccccc1CNCc1c(C)nn(C)c1N(C)C | -5.65
CN1CCCC(c2ccc(N3CCOCC3)cn2)C1 (configuration not stated) | -6.47
CNCc1ccc([C@@H]2CN(C(C)=O)C[C@H]2C(N)=O)cc1 | 5.32
c1ccc(CN2CCc3nnc(CN4CCCCC4)n3CC2)nc1 | 3.73
CCc1ccc(CN2C[C@@H](c3nc(C)no3)C[C@H]3OCC[C@H]32)o1 | -75.8
C=c1occc1=C1NC(c2cccc(CN3CCOCC3)c2)=NO1 | -5.92
